Reference: PMC11842550 (Scientific Reports, 2025)
Entries after “also recorded” stand apart in the source; their conditions may differ. Read-outs that look alike come from different tables or passages of the source. Bridges are numbered along the chain shown (N, C = ends). Where no end group is shown, it is not given here.

Tests used:
[1] = test system: Borrelia; assay: Dot blot binding of individual phage clones to Borrelia; design: species or system Borrelia garinii (strain SKT-7.1); settings: spirochetes fixed on PVDF membrane, anti-M13 antibody
In short: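 2 µl Borrelia (PBS, OD600 1.2) are spotted on activated PVDF, air-dried, fixed with 4% paraformaldehyde for 10 min, dried overnight and blocked for 1 h. Individual phage clones from the third panning (10^11) are added for 1 h with shaking. After PBS-0.05% Tween washes, anti-M13 pIII mAb (1:1000) then IRDye […] anti-mouse (1:15000) are applied, 1 h each. Read at 800 nm. No-phage negative control.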

[2] = test system: cystic form of Borrelia; assay: Inhibition of conversion of cystic form into spirochetal form; format: cell-based, Borrelia garinii (strain SKT-7.1); settings: for recovery of cystic Borrelia and transformation into the spirochetal form: peptides 1.66 µM for 16 h
In short: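 Cysts formed by 1:1 dilution of early-log culture in serum-free BSK-II, 2 weeks at 15 °C. 2 × 10^3 cysts exposed 16 h to test compound (two-fold series, 3.33–0.05 µM) in serum-free BSK-II, then pelleted and compound removed. Regrown 15 days at 33 °C in serum-containing BSK-II. Counted by flow cytometry; % inhibition vs PBS control; doxycycline 50 nM control.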

[3] = test system: spirochetal form of Borrelia; format: cell-based, Borrelia garinii (strain SKT-7.1); settings: 5 days, 33 °C; for viability of Borrelia (spirochetal form): peptide 1.67 µM, triplicate; for inhibition of the spiral form of Borrelia: 0.41 µM
In short: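 Early-log Borrelia (BSK-II with 6% rabbit serum, 33 °C, about 2 weeks) are counted by flow cytometry. 2 × 10^3 cells go into 200 µl fresh BSK-II with test peptide at 6.67, 3.33, 1.67 or 0 µM, 33 °C for 5 days, then are recounted by flow cytometry. Percent inhibition is relative to 0 µM. Follow-up runs use 0.83, 0.41, 0.20 and 0.10 µM. Doxycycline (50 µM–5 nM) is the positive control.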

[4] = test system: brain microvascular endothelial cells (BMECs); assay: Cell-ELISA binding to endothelial cells; settings: 2 µg peptide, fixed BMEC monolayer, triplicate
In short: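 BMEC monolayers in 96 wells are washed with PBS and fixed in 4% paraformaldehyde for 10 min, then blocked. They are incubated with 2 µg His-tagged test peptide and washed with PBS-T. Bound peptide is detected with HisProbe-HRP (1:1000, 1 h, room temperature) and TMB (25 min), stopped with 2 M H2SO4, read at 450 nm. Triplicates. Negative controls omit cells or peptide.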

[5] = test system: Borrelia; assay: ELISA binding of Bor peptides to Borrelia; design: species or system Borrelia garinii (strain SKT-7.1); settings: for affinity to spirochetal form, cystic form and trypsin-shaved Borrelia (ELISA): 2 µg/well
In short: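 Paraformaldehyde-fixed early-log Borrelia in microtiter wells are incubated 1 h with His-tagged test peptide, 2 µg/well for screening. Two-fold dilutions from 2.6 µM to 86 nM are used for concentration dependence, with the peptide-omitted background subtracted. Detection: five PBS-T washes, HisProbe-HRP (1:1000, 0.5% BSA, 1 h, room temperature), TMB 25 min, 2 M H2SO4 stop, 450 nm. Triplicates. Negative controls omit Borrelia or peptide.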

[6] = test system: HEK293T cells; assay: Cell toxicity, XTT assay; format: cell-based; settings: 3.33 µM, 24 h, six replicates
In short: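 HEK293T cells are grown in high-glucose DMEM with 2 mM L-glutamine and 5% FBS (37 °C, 5% CO2) to 70% confluence. They get test peptide at 3.33 or 0 µM for 24 h. XTT reagent is added for 3 h and read at 450 nm. Controls are PBS (negative) and 0.1% Triton X. Six replicates. Metabolic activity is blank-subtracted sample ×100 over blank-subtracted PBS control.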

[7] = test system: bacterial cell wall; settings: cited from earlier work
[8] = test system: spirochetal form of Borrelia as well as biofilm; settings: compared to antibiotics; cited from earlier work
[9] = test system: BBB model (BMECs, cell line D3); format: in vitro ADME; settings: 1 µg/ml Cy5.5 labelled, luminal to abluminal
In short: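 D3 BMECs (5 × 10^5) are seeded on collagen-I-coated transwell inserts (1 µm pores) in complete endothelial medium. Barrier is confirmed by TEER and dextran. Cy5.5-NHS-labelled truncated OspA fragments (beta sheets 10–11 or 12–16), angiopep-2-Cy5.5 or CF770 dextran go luminally at 1 µg/ml, 37 °C. Abluminal fluorescence (650/705 nm; 770/797 nm) is read at 1, 2 and 3 h and converted by standard curves.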

With “ACTPSFSKICGGGS (disulfide 2-10 (inferred)) [Ph.Bor-11]” the “binding of phage clone to Borrelia in dot blot” value (shortened to “binding of phage clone”) [1] was “best binders”.
With `C[C@H]1c2cccc(O)c2C(=O)C2=C(O)[C@]3(O)C(=O)C(C(N)=O)=C(O)[C@@H](N(C)C)[C@@H]3[C@@H](O)[C@@H]21` [doxycycline, reference compound] the “inhibition of transformation and recovery of cysts into the spirochetal form” value ([2]; 0.05 µM for 16 h) was “did not inhibit”.
In the case of “ACNVRTCHDCGGGS (disulfide (positions not given here)) [Ph.Bor-24]”, the “binding of phage clone” value [1] is reported as “best binders”.
With “ACRGATPMSCGGGS (disulfide 2-10 (inferred)) [Ph.Bor-8]” the “binding of phage clone” value [1] was “best binders”.
With “MRGSHHHHHHGSNEKGETSEKTIVRANGTRLEYTDIKSDGIEGRVDGGGGSDDDDKMACGYSSFNRCGGGS (disulfide 59-67 (inferred)) [Bor-16]” the “viability of Borrelia (spirochetal form)” value [3] was less than 50%, the “recovery of cystic Borrelia and transformation into the spirochetal form” value [2] was “significantly reduced” and the “binding to brain microvascular endothelial cells (cell-ELISA)” value (“binding … (cell-ELISA)” for short) [4] was “bind endothelial cells”.
In the case of “ACQPRNLNNCGGGS (disulfide 2-10 (inferred)) [Ph.Bor-18]”, the “binding of phage clone” value [1] is reported as “best binders”.
For “MRGSHHHHHHGSNEKGETSEKTIVRANGTRLEYTDIKSDGIEGRVDGGGGSDDDDKMACTPSFSKICGGGS (disulfide 59-67 (inferred)) [Bor-11]”, the “inhibition of the spiral form of Borrelia” value [3] was “more than 50%”, the “viability of Borrelia (spirochetal form)” value [3] was less than 50% and the “growth inhibition of cystic form” value ([2]; 0.41 µM, 16 h exposure, t-test p < 0.05) was “inhibiting growth significantly”. The “recovery of cystic Borrelia and transformation into the spirochetal form” value [2] was “significantly reduced”, the “binding … (cell-ELISA)” value [4] was “bind endothelial cells” and the “affinity to spirochetal form, cystic form and trypsin-shaved Borrelia (ELISA)” value [5] was “showed affinity for all three forms”. For the same compound, the “effect on cell metabolic activity (XTT)” value [6] was “no adverse effects”.
In the case of melittin, the “time to destabilise the bacterial cell wall” value [7] is listed as “roughly 75 min” and the “effect on the spirochetal form of Borrelia as well as biofilm” value [8] is listed as “significant effect”.
In the case of “ACHNETQKMCGGGS (disulfide 2-10 (inferred)) [Ph.Bor-9]”, the “binding of phage clone” value [1] is reported as “best binders”.
With “MRGSHHHHHHGSNEKGETSEKTIVRANGTRLEYTDIKSDGIEGRVDGGGGSDDDDKMACPRGIGLQCGGGS (disulfide 59-67 (inferred)) [Bor-26]” the “viability of Borrelia (spirochetal form)” value [3] was less than 50%, the “recovery of cystic Borrelia and transformation into the spirochetal form” value [2] was “significantly reduced” and the “binding … (cell-ELISA)” value [4] was “bind endothelial cells”.
With “ACGYSSFNRCGGGS (disulfide 2-10 (inferred)) [Ph.Bor-16]” the “binding of phage clone” value [1] was “best binders”.
With “ACHNTSARVCGGGS (disulfide 2-10 (inferred)) [Ph.Bor-29]” the “binding of phage clone” value [1] was “best binders”.
In the case of NEKGETSEKTIVRANGTRLEYTDIKSDG [O-BBB], the “borreliacidal effect on spirochetal form” value ([3]; 6.67 µM) is reported as “no borreliacidal effect”, the “binding … (cell-ELISA)” value [4] is reported as “bind endothelial cells” and the “affinity to Borrelia (ELISA)” value ([5]; 2 µg peptide per well, fixed Borrelia, HisProbe-HRP, 450 nm, triplicate) is reported as “no affinity for Borrelia”. The “crossing of BBB model compared with angiopep-2” value ([9]; 2nd hr) was “comparable to that of angiopep-2”, the “crossing of BBB model compared with angiopep-2” value ([9]; 3rd hr) was “significantly higher than that of angiopep-2” and the “effect on cell metabolic activity (XTT)” value [6] was “no adverse effects”.
For “ACLKLGEKWCGGGS (disulfide 2-10 (inferred)) [Ph.Bor-1]”, the “binding of phage clone” value [1] was “best binders”.
With “MRGSHHHHHHGSNEKGETSEKTIVRANGTRLEYTDIKSDGIEGRVDGGGGSDDDDKMACQPRNLNNCGGGS (disulfide 59-67 (inferred)) [Bor-18]” the “inhibition of the spiral form of Borrelia” value [3] was “more than 50%”, the “viability of Borrelia (spirochetal form)” value [3] was less than 50% and the “binding … (cell-ELISA)” value [4] was “bind endothelial cells”. The “affinity to spirochetal form, cystic form and trypsin-shaved Borrelia (ELISA)” value [5] was “showed affinity for all three forms”, the “Absorbance450 in ELISA, binding to Borrelia” value ([5]; peptide 0.08 µM, early log phase Borrelia, negative control subtracted) was 0.8 and the “binding to Borrelia in ELISA compared with other peptides” value ([5]; peptide 0.16 µM, early log phase Borrelia) was “significantly higher; also recorded: showed binding affinity”.
With “ACPRGIGLQCGGGS (disulfide 2-10 (inferred)) [Ph.Bor-26]” the “binding of phage clone” value [1] was “best binders”.
For “ACHNTPHHLCGGGS (disulfide 2-10 (inferred)) [Ph.Bor-23]”, the “binding of phage clone” value [1] was “best binders”.
